This is a sample that favours compounds with a hit; in the whole collection about 4.1% have one here.
KCNQ1 block = human KCNQ1 channel inhibition; B-score at 10 µM; CHO-K1 KCNQ1, FluxOR thallium flux fluorescence; hits give high values; 1.3% of 310,000 active; P51787; AID 2642;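 active = compounds whose thallium flux B-score, printed positive for inhibition, exceeds three library SD while starting fluorescence stays within three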;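 note: channel opened by potassium depolarization with thallium stimulus after 20 min compound exposure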
KCNK3 block = human KCNK3 channel inhibition, primary screen. B-score at 10 µM. AID 602410. O14649. CHO-KCNK3 thallium flux, FluxOR fluorescence; hits give low values. 0.84% of 340,000 active;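 active = B-score under library mean minus 4 SD, starting fluorescence ratio at most library mean plus 5 SD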;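 note: more negative B-score means stronger inhibition of thallium flux through KCNK3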
KCC2 mod = KCC2 (human) Cl- transport modulation; 2.2% of 190,000 active; KCC2 cells, thallium flux FluoZin-2 fluorescence; B-score of Tl+ flux slope (higher = more flux/activation; lower = inhibition) at 10 µM; Q9H2X9;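 active = thallium flux slope and its plate-corrected score both differing from the plate sample mean at a set confidence after two filtering rounds, in either direction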;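 note: slope of fluorescence scaled to starting intensity during 10 to 20 s after thallium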
KCNK9 inh = blocks the human KCNK9 two-pore domain potassium channel. Q9NPC2. AID 488922. 1.2% of 310,000 active. HEK293 KCNK9, FluxOR thallium flux fluorescence; hits give low values. B-score at 10 µM;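 active = ratio B-score over 3 SD below the library mean, with starting fluorescence within 5 SD of its mean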;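 note: negative B-score means less thallium flux so channel inhibition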
KCNQ1 act = potentiators or activators of human KCNQ1 potassium channel. CHO-K1 KCNQ1, thallium flux FluxOR fluorescence; hits give high values. B-score at 10 µM. 0.35% of 310,000 active;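 active = fluorescence ratio B-score, a plate-corrected score, at least three library SD, with initial intensity B-score within 5 SD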
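Assay system: CHO-K1 cells stably expressing KCNQ1; Medium: assay buffer with matched DMSO; Also added: K+/Tl+ depolarizing stimulus; Dosing: single dose; Timing: dye 90 min, compound 20 min, room temperature; Measured by: kinetic FluxOR thallium fluorescence, 10-s 1-Hz baseline, 110-s post-stimulus read; Read-out: peak-minus-minimum fluorescence over initial fluorescence, negative-control normalized, B-scored.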
hERG rescue = compounds protecting human hERG from proarrhythmic drug block; Q12809; CHO-hERG, FluxOR thallium flux, dofetilide IC70 present; activation (rescue from dofetilide block), less the hit threshold, % at 10 µM; 0.51% of 310,000 active;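 active = activation above the mean of controls blocked by dofetilide plus 5 SD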;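 note: thallium influx through hERG after potassium depolarization seen as dye fluorescence rise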
KCNK3 inh conf = confirmation of human KCNK3 two-pore domain potassium channel inhibitors. CHO-KCNK3 thallium flux, FluxOR fluorescence; 0% buffer, 100% carvedilol maximal block. shares compounds with KCNK3 block. 99% of 2,400 active. ratio percent of control, % at 10 µM;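 active = ratio percent of control, averaged over triplicates, above buffer control mean plus 5 SD, cut at about 64% in these data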;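 note: ratio is the fluorescence rise from min to max over baseline after thallium stimulus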
KCNK3 uninduced = activity in cells without induced KCNK3 expression; 40% of 2,400 active; thallium flux ratio (lower = more inhibition) at 10 µM; AID 651747; non-induced KCNK3 parental cells, FluxOR thallium flux; hits give low values; shares compounds with KCNK3 block;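 active = thallium flux ratio, averaged over three wells, more than 5 SD below the buffer control mean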;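 note: host cells are CHO cells without KCNK3 induction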
Numbers stand for hits; i = inactive; nt = no result given.

SMILES	KCNQ1 block	KCNK3 block	KCC2 mod	KCNK9 inh	KCNQ1 act	hERG rescue	KCNK3 inh conf	KCNK3 uninduced
COc1ccc(OC)c(C(=O)COC(=O)c2cc(C)oc2C)c1	i	-10	nt	i	i	i	119	i
O=C(OCCNc1nc(-c2ccccc2)nc2ccccc12)c1ccncc1	i	i	i	-7.3	i	i	124	0.16
Cc1cc(C)c(S(=O)(=O)N2CCC(C(=O)NCc3ccncc3)CC2)c(C)c1	i	i	nt	i	i	i	nt	nt
CN(C(=O)COC(=O)/C=C/c1ccc2ccccc2n1)c1c(N)n(Cc2ccccc2)c(=O)[nH]c1=O	nt	i	nt	nt	nt	nt	nt	nt
Cc1cccc(C)c1NC(=O)CNC(=O)c1ccccc1OCc1ccccc1	i	i	nt	i	i	i	nt	nt
c1ccc(SCc2cc(-c3ccccc3)no2)cc1	i	-10	i	i	i	i	100	i
CNc1c(NS(=O)(=O)c2ccc(C3CCCCC3)cc2)c(=O)oc2ccccc12	i	-9.4	nt	i	i	i	87.0	i
O=C(NCC1(c2ccccc2)CCCC1)C(=O)NCC1(c2ccccc2)CCCC1	i	i	i	i	i	i	nt	nt
O=C(Cc1c(F)cccc1Cl)NNC(=O)Nc1ccc2c(c1)OCO2	i	i	nt	i	i	i	nt	nt
Cc1ccc(Cn2nnc3c(=O)[nH]c(C(=O)NCc4ccco4)nc32)cc1	i	i	i	i	i	i	nt	nt
COc1ccc(NC2c3ccccc3C(=O)N2c2cccnc2)cc1Cl (stereo not drawn)	i	-10	i	i	i	i	117	i
CC(C)(C)c1ccc(C(=O)NCCC(=O)N2CCN(c3ncccn3)CC2)cc1	i	-12	i	i	i	i	86	i
CC(C)c1ccc(-c2noc(C3CCCN(C(=O)c4ccc(F)cc4F)C3)n2)cc1 (stereo not drawn)	i	-9.76	i	i	i	i	133.7	0.144
O=C(COC(=O)C1CCC(=O)N1)Nc1ccccc1Br (stereo not drawn)	i	i	i	i	i	i	nt	nt
CCN(C(=O)COC(=O)/C=C/c1ccco1)C1CCCCC1	nt	i	nt	nt	nt	nt	nt	nt
COc1ccc(CNC(=O)CC2C[C@H](C(=O)N3CCOCC3)[C@@]3(CCC4CCCC4)c4[nH]c5ccccc5c4CCN3C2=O)cc1OC (stereo partly drawn)	nt	i	nt	nt	nt	nt	nt	nt
COc1cc(C(=O)Nc2sc3c(c2C(=O)NCc2ccco2)CCCC3)cc(OC)c1OC	i	i	i	i	i	i	nt	nt
O=C(NNS(=O)(=O)c1ccc(Br)cc1)c1ccccc1-n1cccc1	i	i	nt	i	i	i	nt	nt
COc1ccccc1C(=O)NCC(=O)N1CCN(c2ncccn2)CC1	nt	i	nt	nt	nt	nt	nt	nt
COc1cccc(-c2nc(C(=O)NCC3CCCO3)cc3c2[nH]c2ccccc23)c1 (stereo not drawn)	i	-11	nt	-6.8	i	i	64	0.15
COCc1cc(C)nc(SCc2ccc(Br)cc2)c1C#N	i	-11	nt	i	i	i	106	i
Cc1ccc(NC(=S)NNC(=O)C2CC2c2ccc(C)cc2)cc1 (stereo not drawn)	i	i	i	i	i	i	nt	nt
Cc1ccc(OCC(=O)NNC(=O)c2ccccc2OCc2c(C)noc2C)cc1	i	-8.7	nt	i	i	i	94	i
Cc1sc2ncnc(N3CCN(S(=O)(=O)c4ccc(Br)cc4)CC3)c2c1C	i	-12	nt	i	i	i	116	0.15
Cc1cc(OCC(=O)N2CCc3ccccc3C2)c(C)cc1Br	i	-8.79	nt	i	i	i	129.7	0.144
SMILES	KCNQ1 block	KCNK3 block	KCC2 mod	KCNK9 inh	KCNQ1 act	hERG rescue	KCNK3 inh conf	KCNK3 uninduced
CCCn1nc(C(=O)Nc2ccc(-n3cnnn3)cc2)c2ccccc2c1=O	nt	i	nt	nt	nt	nt	nt	nt
CCOc1ccc(NC(=O)C2CCN(S(C)(=O)=O)CC2)cc1	i	-9.3	nt	i	i	i	97	i
O=[N+]([O-])c1c(NCCO)cc(N2CCCCCC2)c2nonc12	i	i	nt	i	i	i	nt	nt
O=C(COC(=O)COc1ccc(Cl)cc1Cl)NC1CCS(=O)(=O)C1 (stereo not drawn)	nt	i	nt	nt	nt	nt	nt	nt
O=S(=O)(NC(=NCCc1ccc(Cl)cc1)c1ccccc1Cl)c1cccs1	i	-8.9	i	i	i	i	114	0.16
Cc1ccc(-c2cc(-c3ccccc3)nc(Cl)n2)cc1	i	-11	i	i	i	i	130	0.11
CN1CCC(Oc2ccccc2Sc2ccccc2)CC1	i	i	i	i	i	i	nt	nt
O=C(Nc1cccc(-n2cnnn2)c1)c1cccs1	i	-10	nt	i	i	i	79	i
COC(=O)c1sc2nc(N3CCCCC3)c3c(c2c1N)CCCC3	i	-11.2	i	i	i	i	103.7	i
O=C(Nc1cccc(Cl)c1)ON=C1c2ccccc2-c2ccccc21	i	-8.9	nt	i	i	i	135	0.13
CC(OC(=O)C1CC1)C(=O)Nc1cc(C(F)(F)F)ccc1Cl (stereo not drawn)	i	-9.9	i	i	i	i	77	0.15
FC(F)(F)c1cnc(COc2ccc(Cl)cc2Cl)c(Cl)c1	i	-9.65	i	i	i	i	102.3	i
CCOC(=O)N1C/C(=C\c2ccccc2)C(=O)/C(=C/c2ccccc2)C1	10	-10	i	i	i	i	113	i
Cc1sc2ncnc(NCC3COc4ccccc4O3)c2c1C (stereo not drawn)	i	i	i	i	i	i	nt	nt
C#CCOCCOCCOCCNc1nc(N2CCN(C(=O)[C@H](CCCCN)n3cc(CN)nn3)CC2)nc(N2CCN(C(=O)[C@H](CCCN=C(N)N)n3cc(C(N)[C@H](C)CC)nn3)CC2)n1 (stereo partly drawn)	nt	i	nt	nt	nt	nt	nt	nt
Cc1cccc(OCCCn2c(=O)oc3ccc(C)cc32)c1	i	-9.3	i	i	i	i	94	i
O=C(NCC1CCCN(C(=O)c2cscn2)C1)c1ccccc1Cl (stereo not drawn)	i	i	i	i	i	i	nt	nt
Cc1ccc(COC(=O)NCc2cccnc2)cc1	i	i	nt	i	i	i	nt	nt
CCN(CC)CCN1C(=O)c2oc3ccccc3c(=O)c2C1c1ccccc1 (stereo not drawn)	i	i	nt	i	i	i	nt	nt
COc1ccc(C)cc1NC(=O)c1ccc(S(=O)(=O)N2CCCCC2)cc1	i	-9.7	nt	i	i	i	106	0.16
C(=C/c1nccc2c1[nH]c1ccccc12)/c1ccc2c(c1)OCO2	i	-11	i	i	i	i	99	i
S=C(c1ccc(-c2cccc(Cl)c2)o1)N1CCOCC1	i	i	i	i	i	i	nt	nt
COC(=O)c1sccc1NC(=O)c1ccc(C(C)C)cc1	i	-11	nt	i	i	i	100	i
COCCc1ncc(CN2CCCC(C(=O)Nc3cccc(-c4cccc(C)c4)c3)C2)cn1 (stereo not drawn)	i	-9	nt	i	i	i	91.3	i
